Measurements: ChEMBL document CHEMBL2311397, “Design and synthesis of cyclopropylamide analogues of combretastatin-A4 as novel microtubule-stabilizing agents” (J Med Chem, 2013)

Tests used:
Format in all cases: functional, cell-based
K562 = test: Cytotoxicity against human K562 cells after 48 hrs by MTT assay
Procedure, shortened: (§1)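 Log-phase cells (40000–50000 cells/mL) grown in DMEM with 10% fetal calf serum (5% CO2, 37 °C) and exposed 48 h to five concentrations, 3–5 replicates. Read-out was MTT with absorbance at 570 nm; IC50 reported as mean ± SD of three independent experiments. Resistant A549 and HeLa sublines were made by stepwise paclitaxel selection; resistance index = IC50(resistant)/IC50(sensitive).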

A549 = test: Cytotoxicity against human A549 cells after 48 hrs by MTT assay; procedure, shortened: as §1
SW480 = test: Cytotoxicity against human SW480 cells after 48 hrs by MTT assay; procedure, shortened: as §1
[1] = Cytotoxicity against human QGY cells after 48 hrs by MTT assay; procedure, shortened: as §1
HeLa = test: Cytotoxicity against human HeLa cells after 48 hrs by MTT assay; procedure, shortened: as §1

SMILES	IC50 (K562; Homo sapiens, K562, 48 h) [µM]	IC50 (A549; Homo sapiens, A549, 48 h) [µM]	IC50 (SW480; Homo sapiens, SW480, 48 h) [µM]	IC50 ([1]; qgy) [µM]	IC50 (HeLa; Homo sapiens, HeLa, 48 h) [µM]	IC50 ([1]; Homo sapiens, QGY, 48 h) [µM]	IC50 (K562; k562) [µM]	IC50 (A549; a549) [µM]	IC50 (SW480; sw480) [µM]	IC50 (HeLa; hela) [µM]
CCOC(=O)C1(C(=O)Nc2ccc(F)cc2)CC1c1cc(OC)c(OC)c(OC)c1 (cis isomer)	63.7	22.4	46.7	79.1	62.4					
CCOC(=O)[C@@]1(C(=O)Nc2ccccc2Cl)C[C@H]1c1cc(OC)c(OC)c(OC)c1	> 100	17.6	30.1		14.4	34.3				
CCOC(=O)[C@]1(C(=O)Nc2ccccc2)C[C@H]1c1cc(OC)c(OC)c(OC)c1	> 100	37.3	> 100		> 100	> 100				
COc1cc([C@H]2C[C@@]2(CO)C(=O)Nc2ccccc2Cl)cc(OC)c1OC	> 100	> 100	> 100		> 100	> 100				
CCOC(=O)C1(C(=O)NCCc2ccccc2F)CC1c1cc(OC)c(OC)c(OC)c1 (trans isomer)				46.8			79.1	31.1	16.9	> 100
CCOC(=O)C1(C(=O)NCc2ccccc2)CC1c1cc(OC)c(OC)c(OC)c1 (trans isomer)								> 100	> 100	76.3
COc1cc([C@H]2C[C@@]2(CO)C(=O)NCc2ccc(C)cc2)cc(OC)c1OC	> 100	63.8	> 100		> 100	> 100				
CCOC(=O)[C@]1(C(=O)NCc2ccc(C)cc2)C[C@@H]1c1cc(OC)c(OC)c(OC)c1	20.4	34.9	> 100		> 100	> 100				
COc1cc([C@H]2C[C@@]2(CO)C(=O)Nc2ccccc2)cc(OC)c1OC	> 100	> 100	> 100		> 100	> 100				
COc1cc([C@@H]2C[C@]2(CO)C(=O)NCc2ccc(C)cc2)cc(OC)c1OC	> 100	10.5	26.8		17.4	25.1				
CCOC(=O)[C@]1(C(=O)Nc2ccccc2)C[C@@H]1c1cc(OC)c(OC)c(OC)c1	> 100	21.3	31.7		> 100	38.1				
CCOC(=O)[C@@]1(C(=O)Nc2ccccc2)C[C@H]1c1cc(OC)c(OC)c(OC)c1	> 100	65.9	> 100		> 100	48.7				
COc1cc([C@@H]2C[C@@]2(CO)C(=O)Nc2ccccc2Cl)cc(OC)c1OC	18.4	11.4	10.7		13.3	24.5				
COc1cc([C@@H]2C[C@@]2(CO)C(=O)NCc2ccc(C)cc2)cc(OC)c1OC	> 100	46.3	76.3		41.2	58.7				
COc1cc([C@@H]2C[C@@]2(CO)C(=O)Nc2ccccc2)cc(OC)c1OC	> 100	43.2	76.8		86.4	36.7				
CCOC(=O)C1(C(=O)Nc2cccc([N+](=O)[O-])c2)CC1c1cc(OC)c(OC)c(OC)c1 (stereo in doubt; trans)								80.3	49.5	> 100
CCOC(=O)C1(C(=O)NCc2ccc(C)cc2)CC1c1cc(OC)c(OC)c(OC)c1 (trans isomer)				37.9				21.4	> 100	25.6
CCOC(=O)C1(C(=O)Nc2ccccc2[N+](=O)[O-])CC1c1cc(OC)c(OC)c(OC)c1 (trans isomer)				> 100			> 100	30.9	31.8	35.1
CCOC(=O)C1(C(=O)Nc2ccccc2)CC1c1cc(OC)c(OC)c(OC)c1 (trans isomer)				> 100				48.6	> 100	
CCOC(=O)C1(C(=O)NCCc2cccc(F)c2)CC1c1cc(OC)c(OC)c(OC)c1 (cis isomer)	76.1	52.3		39.9					35.5	28.1
CCOC(=O)C1(C(=O)NCc2ccc(OC)cc2)CC1c1cc(OC)c(OC)c(OC)c1 (cis isomer)	> 100	> 100	> 100		> 100	> 100				
CCOC(=O)C1(C(=O)Nc2ccccc2[N+](=O)[O-])CC1c1cc(OC)c(OC)c(OC)c1 (stereo in doubt)	56.3	24.5	34.1		40.2	54.1				
CCOC(=O)C1(C(=O)Nc2ccccc2)CC1c1cc(OC)c(OC)c(OC)c1 (cis isomer)	> 100	31.5			> 100	59.3			49	

SMILES	IC50 (K562; Homo sapiens, K562, 48 h) [µM]	IC50 (A549; Homo sapiens, A549, 48 h) [µM]	IC50 (SW480; Homo sapiens, SW480, 48 h) [µM]	IC50 ([1]; qgy) [µM]	IC50 (HeLa; Homo sapiens, HeLa, 48 h) [µM]	IC50 ([1]; Homo sapiens, QGY, 48 h) [µM]	IC50 (K562; k562) [µM]	IC50 (A549; a549) [µM]	IC50 (SW480; sw480) [µM]	IC50 (HeLa; hela) [µM]
CCOC(=O)[C@@]1(C(=O)NCc2ccc(C)cc2)C[C@@H]1c1cc(OC)c(OC)c(OC)c1	> 100	> 100	> 100		> 100	> 100				
COc1cc([C@H]2C[C@]2(CO)C(=O)NCc2ccc(C)cc2)cc(OC)c1OC	> 100	60.7	94		57.8	56.1				
CCOC(=O)C1(C(=O)NCc2ccccc2)CC1c1cc(OC)c(OC)c(OC)c1 (cis isomer)	> 100	79.5	89.6		46.5	> 100				
CCOC(=O)C1(C(=O)NCCc2ccccc2F)CC1c1cc(OC)c(OC)c(OC)c1 (cis isomer)	> 100	27.3			58.2	34.1			86.3	
CCOC(=O)C1(C(=O)Nc2ccc(F)cc2)CC1c1cc(OC)c(OC)c(OC)c1 (trans isomer)				36.1			> 100	28	42	36.8
CCOC(=O)C1(C(=O)NCCc2ccc(F)cc2)CC1c1cc(OC)c(OC)c(OC)c1 (trans isomer)								> 100	40.3	35
O=c1[nH]cc(F)c(=O)[nH]1 [FLUOROURACIL]	114	56	158		143	126				
CCOC(=O)C1(C(=O)NCCc2ccc(F)cc2)CC1c1cc(OC)c(OC)c(OC)c1 (cis isomer)	> 100		75.1		58.1	> 100		49.3		
COc1cc([C@H]2C[C@]2(CO)C(=O)Nc2ccccc2Cl)cc(OC)c1OC	> 100	36.7	40.2		45.5	40.7				
CCOC(=O)C1(C(=O)Nc2ccccc2Cl)CC1c1cc(OC)c(OC)c(OC)c1 (stereo in doubt; cis)		18				36.1	41.4		27.2	22.1
CCOC(=O)C1(C(=O)NCc2ccc(F)cc2)CC1c1cc(OC)c(OC)c(OC)c1 (trans isomer)				> 100			43.1	34.1	28.4	27.8
CCOC(=O)[C@]1(C(=O)Nc2ccccc2Cl)C[C@@H]1c1cc(OC)c(OC)c(OC)c1	19.5	50.9	> 100		> 100	34.7				
COc1cc([C@H]2C[C@]2(CO)C(=O)Nc2ccccc2)cc(OC)c1OC	> 100	> 100	> 100		> 100	> 100				
CCOC(=O)[C@@]1(C(=O)Nc2ccccc2Cl)C[C@@H]1c1cc(OC)c(OC)c(OC)c1	49.4	29	46.7		> 100	> 100				
CCOC(=O)C1(C(=O)NCc2ccc(F)cc2)CC1c1cc(OC)c(OC)c(OC)c1 (stereo in doubt)	45.1	29.4	34.1		32.3	59.4				
CCOC(=O)C1(C(=O)Nc2cccc([N+](=O)[O-])c2)CC1c1cc(OC)c(OC)c(OC)c1 (stereo in doubt; cis)	> 100	76.4			59.4	> 100			> 100	
CCOC(=O)C1(C(=O)Nc2ccc(OC)cc2)CC1c1cc(OC)c(OC)c(OC)c1 (stereo in doubt)				> 100				> 100	> 100	> 100
CCOC(=O)C1(C(=O)Nc2ccc(OC)cc2)CC1c1cc(OC)c(OC)c(OC)c1 (cis isomer)	> 100	61.4	66.3		81.6	86.1				
CCOC(=O)[C@@]1(C(=O)NCc2ccc(C)cc2)C[C@H]1c1cc(OC)c(OC)c(OC)c1	> 100	17.1	> 100		19.7	26.4				
CCOC(=O)C1(C(=O)Nc2cccc(Cl)c2)CC1c1cc(OC)c(OC)c(OC)c1 (stereo in doubt; cis)	52.1	25.6	37.4	46.3						35.1
CCOC(=O)C1(C(=O)NCCc2cccc(F)c2)CC1c1cc(OC)c(OC)c(OC)c1 (trans isomer)				> 100			> 100	64.3	79.3	58.2
CCOC(=O)[C@@]1(C(=O)Nc2ccccc2)C[C@@H]1c1cc(OC)c(OC)c(OC)c1	> 100	> 100	> 100		> 100	> 100				
CCOC(=O)C1(C(=O)NCc2ccc(OC)cc2)CC1c1cc(OC)c(OC)c(OC)c1 (trans isomer)								73.8		
